APP 5'UTR act – APP 5'UTR luciferase reporter activation; SH-SY5Y APP 5'UTR luciferase reporter, luminescence; zero percent = DMSO vehicle wells; activation, % at 2 µM; 1% of 190,000 active; AID 1276;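 active = activation above a set limit, based on mean plus 3 SD of controls, cut at about 140% in these data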
STAT3 activator – activators of IL-6 induced STAT3 signaling; U3A cells, IL-6 STAT3-luciferase reporter, luminescence; 100% = signal with IL-6 EC80 alone; activation (% of control), % at 5.6 µM; 0.91% of 190,000 active; AID 871;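 active = activation above the screen-wide mean of compound activation plus 3 SD, cut at about 130% in these data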
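Material: human U3A cells carrying STAT3-luciferase construct. Measured by: reporter luminescence signal. Timing: compound 1 h, then IL-6 6 h at 37 °C.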
STAT1 act – activators of IFN-gamma induced STAT1 signaling | NIH 3T3 STAT1-luciferase reporter, luminescence; 100% = IFN-gamma alone, no compound | activation (% of control), % at 5.5 µM | 2.6% of 200,000 active | AID 932;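 active = activation above the screen-wide mean activation plus 3 SD, cut at about 130% in these data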
NF-kB neuron act – NF-kB expression increase, human neuronal cells | AID 1239 | fold change at 12.5 µM | 1.6% of 190,000 active | NF-kB reporter expression; active compounds read high; in the data active = fold change above about 3.3
STAT1 inh – STAT1 signaling inhibition | NIH 3T3 STAT1-luciferase reporter, IFN-gamma, luminescence | inhibition, % at 5.5 µM | 0.35% of 200,000 active | AID 920;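 active = inhibition above a set limit, the mean inhibition across all tested compounds plus 3 SD, cut at about 34% in these data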
STAT3 inh – STAT3 signaling inhibition; U3A cells, IL-6 STAT3-luciferase reporter, luminescence; host cell line lacks STAT1; inhibition, % at 5.5 µM; 0.89% of 190,000 active; AID 862;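 active = inhibition above the mean inhibition across all screened compounds plus 3 SD, cut at about 44% in these data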
STAT1 act conf – STAT1 activation, confirmation assay. shares compounds with STAT1 act. NIH 3T3 STAT1-luciferase reporter, IFN-gamma potentiation, luminescence; 100% = IFN-gamma EC80 alone, no compound. activation (% of control), % at 5.7 µM. 97% of 1,200 active;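 active = activation above a set limit carried over from the earlier primary STAT1 screen, cut at about 140% in these data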
NFkB act STAT1ct – activates NF-kappaB, counter-screen to STAT1 activators | activation (% of control), % at 5.7 µM | shares compounds with STAT1 act | HEK293T NF-kB luciferase reporter, TNF-alpha stimulated, luminescence; 100% = TNF-alpha with vehicle only | 43% of 1,200 active | AID 1306;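 active = activation above the mean of solvent-only control wells plus 3 SD, set per campaign, cut at about 130% in these data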;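 note: TNF-alpha given at a submaximal dose yielding about 80% of full reporter signal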
STAT3 act 2 – activates human STAT3, counter-screen to STAT1 activators. shares compounds with STAT1 act. U3A cells STAT3-luciferase reporter, IL-6, luminescence; cells lack STAT1; 100 = IL-6 alone, no compound effect. activation (% of control), % at 5.7 µM. 46% of 1,200 active;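 active = activation above the solvent-only control well mean plus 3 SD, set per plate batch, cut at about 110% in these data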;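 note: higher means more STAT3 reporter activation so hits are non-selective activators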
A number is an active result; . = inactive; / = no result given. In the library only some 4.9% were active in any assay of this set; here they are far more common.

SMILES | APP 5'UTR act | STAT3 activator | STAT1 act | NF-kB neuron act | STAT1 inh | STAT3 inh | STAT1 act conf | NFkB act STAT1ct | STAT3 act 2
COc1ccc(N2C(=O)C3CC(C)=C(C)CC3C2=O)c(OC)c1 (stereo not drawn) | . | . | . | . | . | . | / | / | /
Cc1cccc(S(=O)(=O)N/N=c2\sc3ccccc3n2C)c1 | . | . | . | . | . | . | / | / | /
CN(C)c1ccc(/C=N/N2C(=N)N(c3ccccc3)C(=S)C2=Nc2ccccc2)cc1 | 180 | . | 163 | / | . | . | 185 | 134 | 113
CCC(C)(C)n1nnnc1C(c1ccc(C)cc1)N(Cc1ccco1)Cc1cccs1 (stereo not drawn) | . | . | . | . | . | . | / | / | /
Cc1cs/c(=N/C(=S)Nc2ccccc2)n1C | . | . | 178.2 | 4.01 | . | . | 204.2 | . | .
CC(=O)N1N=C(c2ccc(C)cc2)OC1c1ccc(C(C)C)cc1 (stereo not drawn) | . | . | 165.6 | 4.3 | . | . | 217.4 | 146.1 | 145.8
Cc1ccc(C(=O)/C=C/Nc2cccc([N+](=O)[O-])c2)o1 | . | . | 153 | 5.5 | . | . | 187 | . | .
Cc1c(C(=O)N2CCc3ccccc32)oc2c1C(=O)CC(C)(C)C2 | . | . | 157.1 | . | . | . | 180.2 | 134.4 | 113.2
COC(=O)c1ccc(NC(=S)Nc2ccc(O)cc2)cc1 | . | . | . | . | . | . | / | / | /
CCCCC(=O)N/N=C(\C)c1cccc(NC(=O)C2CC2)c1 | . | . | . | . | . | . | / | / | /
Fc1ccccc1Nc1nc2c(s1)CCc1ccccc1-2 | 164 | . | 198 | 7.8 | . | . | 268 | 157 | 161
O=C(Nc1nc2ccccc2s1)c1ccc(Cl)s1 | 156 | . | 156 | 4.8 | . | . | 231 | 141 | .
CCN(CC)c1ccc(N=Nc2nn(C)c(C)c2[N+](=O)[O-])cc1 | 142 | . | 178 | 5.7 | . | . | 222 | 140 | .
Cc1ccccc1NC(=S)c1nc2ccccc2[nH]1 | . | . | . | . | . | . | / | / | /
O=C(O)CC/C(=N/Nc1ncc(C(F)(F)F)cc1Cl)C(=O)O | . | . | . | . | . | . | / | / | /
O=C(Nc1ccccc1)OC1CC2CC1C1CCCC21 (stereo not drawn) | . | . | 162 | . | . | . | 175 | 134 | 111
O=C(Cc1nc2ccccc2[nH]c1=O)c1ccccc1 | 160 | . | 175 | . | . | . | 196 | . | 155
Cc1cccc(C)c1NC(=O)CSc1cc(C(=O)c2nccn2C)c2ccccc2n1 | . | . | . | . | . | . | / | / | /
CC(C)(CCl)C(=O)Nc1ccnc(-c2ccncc2)n1 | . | . | . | . | . | . | / | / | /
O=C(Nc1cccc([N+](=O)[O-])c1)Nc1ccc2c(c1)OCCO2 | . | . | 156 | 3.6 | . | . | 195 | 137 | 136
CNc1cncc(C(=O)O)c1 | . | . | . | . | . | . | / | / | /
Nc1nn(-c2ccccc2)c(N)c1N=Nc1ccc2c(c1)OCO2 | . | . | 178 | 7.5 | . | . | 253 | 135 | 112
COc1ccc(N/C=C2/Sc3ccccc3NC2=O)cc1 | . | . | 166.2 | . | . | . | 169.9 | . | .
Clc1c(-c2ccccc2)nnn1-c1ccccc1 | 153 | . | 177 | 4.8 | . | . | 209 | 137 | .
O=C(Nc1ccc(N=Nc2ccccc2)cc1)c1ccccc1Cl | 158 | . | 180 | . | . | . | 204 | 153 | 120
CCCc1ccc(C#N)c(SC2CC(=O)N(c3ccc(OC)cc3)C2=O)n1 (stereo not drawn) | . | . | . | . | . | . | / | / | /
O=C(NC(=S)Nc1ccc(Cc2ccncc2)cc1)c1ccccc1 | . | . | . | . | . | . | / | / | /
